Laboratory results: ChEMBL document CHEMBL3525900, “Pharmacokinetics, distribution, and metabolism of [14C]sunitinib in rats, monkeys, and humans” (Drug Metab Dispos, 2012)

Key:
[1] = Drug concentration in female albino rat bladder assessed as radioactivity per gram of tissue at 20 mg/kg administered as single dose via gastric gavage measured after 3 hrs by autoradiographic analysis; assay type: ADME, organism-based, Urinary bladder; design: dose 20 mg/kg, dosed compound name [14C]Sunitinib; details: in vivo, po
Summary of the method: (§1)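 Sprague Dawley (albino) rats, ca 7-8 weeks old, received a single gastric-gavage dose of [14C]sunitinib L-malate at 20 mg/kg (15 mg freebase/kg, 100 µCi/kg). One animal per sex killed by CO2 at 3, 6, 24, 72 and 168 h, then frozen in CO2/hexane. 30 µm sagittal sections were cut and freeze-dried. Radioactivity per gram quantified by whole-body autoradiography using regression against standards. LOQ 0.04–0.06 µg freebase equiv/g.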

Kidney [2] = test: Drug concentration in female albino rat kidney assessed as radioactivity per gram of tissue at 20 mg/kg administered as single dose via gastric gavage measured after 3 hrs by autoradiographic analysis; assay type: ADME, organism-based; design: dose 20 mg/kg, dosed compound name [14C]Sunitinib; details: in vivo, po
Summary of the method: (§2)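 Sprague Dawley albino rats, ca 7-8 weeks old, dosed once by gastric gavage with [14C]sunitinib L-malate (15 mg freebase/kg, 100 µCi/kg). One male and one female killed by CO2 at 3, 6, 24, 72 and 168 h. Carcasses frozen in solid CO2/hexane, embedded and cut into 30 µm sagittal sections, then freeze-dried. Radioactivity quantified by whole-body autoradiography against standards by regression, background subtracted.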

[3] = Drug concentration in female albino rat eye assessed as radioactivity per gram of tissue at 20 mg/kg administered as single dose via gastric gavage measured after 24 hrs by autoradiographic analysis; assay type: ADME, organism-based; design: dose 20 mg/kg, dosed compound name [14C]Sunitinib; details: in vivo, po; summary of the method: as §2
[4] = Drug concentration in female Lister Hooded pigmented rat bone marrow assessed as radioactivity per gram of tissue at 20 mg/kg administered as single dose via gastric gavage measured after 24 hrs by autoradiographic analysis; assay type: ADME, organism-based; design: dose 20 mg/kg, dosed compound name [14C]Sunitinib; details: in vivo, po
Summary of the method: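 Lister Hooded (pigmented) rats, ca 7-8 weeks old, acclimated 7 days, given [14C]sunitinib L-malate by gastric gavage at 20 mg/kg (15 mg freebase/kg, 100 µCi/kg). One male and one female killed by CO2 at 24, 72, 168 and 336 h. Carcasses frozen in solid CO2/hexane and embedded in frozen cellulose. 30 µm sagittal cryosections were freeze-dried. Tissue radioactivity measured by quantitative whole-body autoradiography against calibration standards, with background subtracted.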

Liver = test: Drug concentration in female albino rat liver assessed as radioactivity per gram of tissue at 20 mg/kg administered as single dose via gastric gavage measured after 6 hrs by autoradiographic analysis; assay type: ADME, organism-based; design: dose 20 mg/kg, dosed compound name [14C]Sunitinib; details: in vivo, po; summary of the method: as §2
Homo sapiens = test: Terminal half life as total radioactivity in human plasma at 50 mg, po administered as single dose measured up to 24 hrs by LC/MS/MS analysis; assay type: ADME, organism-based; design: dosed compound name [14C]Sunitinib; details: in vivo
Spleen = test: Drug concentration in male albino rat spleen assessed as radioactivity per gram of tissue at 20 mg/kg administered as single dose via gastric gavage measured after 6 hrs by autoradiographic analysis; assay type: ADME, organism-based; design: dose 20 mg/kg, dosed compound name [14C]Sunitinib; details: in vivo, po
Stomach = test: Drug concentration in male albino rat stomach assessed as radioactivity per gram of tissue at 20 mg/kg administered as single dose via gastric gavage measured after 6 hrs by autoradiographic analysis; assay type: ADME, organism-based; design: dose 20 mg/kg, dosed compound name [14C]Sunitinib; details: in vivo, po
Cynomolgus monkey [5] = test: Drug recovery in cage residue of female cynomolgus monkey at 6 mg/kg, po administered as single dose during 0 to 336 hrs by liquid scintillation counting; assay type: ADME, organism-based, Macaca fascicularis; design: dose 6 mg/kg, dosed compound name [14C]Sunitinib, route oral; details: in vivo
Lung = test: Drug concentration in female albino rat lung assessed as radioactivity per gram of tissue at 20 mg/kg administered as single dose via gastric gavage measured after 24 hrs by autoradiographic analysis; assay type: ADME, organism-based; design: dose 20 mg/kg, dosed compound name [14C]Sunitinib; details: in vivo, po; summary of the method: as §2
[6] = Drug concentration in male Lister Hooded pigmented rat skeletal muscle assessed as radioactivity per gram of tissue at 20 mg/kg administered as single dose via gastric gavage measured after 24 hrs by autoradiographic analysis; assay type: ADME, organism-based; design: dose 20 mg/kg, dosed compound name [14C]Sunitinib; details: in vivo, po
Zone of skin [7] = test: Drug concentration in male albino rat abdomen skin assessed as radioactivity per gram of tissue at 20 mg/kg administered as single dose via gastric gavage measured after 6 hrs by autoradiographic analysis; assay type: ADME, organism-based; design: dose 20 mg/kg, dosed compound name [14C]Sunitinib; details: in vivo, po
Brain [8] = test: Drug concentration in female albino rat brain assessed as radioactivity per gram of tissue at 20 mg/kg administered as single dose via gastric gavage measured after 3 hrs by autoradiographic analysis; assay type: ADME, organism-based; design: dose 20 mg/kg, dosed compound name [14C]Sunitinib; details: in vivo, po; summary of the method: as §1
[9] = Drug concentration in male Lister Hooded pigmented rat salivary gland assessed as radioactivity per gram of tissue at 20 mg/kg administered as single dose via gastric gavage measured after 24 hrs by autoradiographic analysis; assay type: ADME, organism-based; design: dose 20 mg/kg, dosed compound name [14C]Sunitinib; details: in vivo, po
[10] = Drug concentration in male albino rat brown fat assessed as radioactivity per gram of tissue at 20 mg/kg administered as single dose via gastric gavage measured after 3 hrs by autoradiographic analysis; assay type: ADME, organism-based, Brown adipose tissue; design: dose 20 mg/kg, dosed compound name [14C]Sunitinib; details: in vivo, po
[11] = Drug concentration in male albino rat skeletal muscle assessed as radioactivity per gram of tissue at 20 mg/kg administered as single dose via gastric gavage measured after 24 hrs by autoradiographic analysis; assay type: ADME, organism-based; design: dose 20 mg/kg, dosed compound name [14C]Sunitinib; details: in vivo, po
Pancreas [12] = test: Drug concentration in male albino rat pancreas assessed as radioactivity per gram of tissue at 20 mg/kg administered as single dose via gastric gavage measured after 24 hrs by autoradiographic analysis; assay type: ADME, organism-based; design: dose 20 mg/kg, dosed compound name [14C]Sunitinib; details: in vivo, po
Rattus norvegicus = test: Apparent terminal half life as total radioactivity in male Sprague-Dawley rat plasma at 15 mg/kg, po administered as single dose by LC/MS/MS analysis; assay type: ADME, organism-based; design: dose 15 mg/kg, dosed compound name [14C]Sunitinib, route oral; details: in vivo
Summary of the method: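 Single dose of [14C]sunitinib L-malate as free base, 50 µCi/kg. IV dose was 5 mg/kg by tail vein in 5 females. Oral dose was 15 mg/kg by gavage in 3 females and 3 males. Total radioactivity was by scintillation counting. […] Cmax was read from raw data, t½ by log-linear regression, AUC by linear trapezoidal rule.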

Pancreas [13] = test: Drug concentration in male Lister Hooded pigmented rat pancreas assessed as radioactivity per gram of tissue at 20 mg/kg administered as single dose via gastric gavage measured after 24 hrs by autoradiographic analysis; assay type: ADME, organism-based; design: dose 20 mg/kg, dosed compound name [14C]Sunitinib; details: in vivo, po
Zone of skin [14] = test: Drug concentration in male albino rat abdomen skin assessed as radioactivity per gram of tissue at 20 mg/kg administered as single dose via gastric gavage measured after 72 hrs by autoradiographic analysis; assay type: ADME, organism-based; design: dose 20 mg/kg, dosed compound name [14C]Sunitinib; details: in vivo, po
Adrenal [15] = test: Drug concentration in female albino rat adrenal assessed as radioactivity per gram of tissue at 20 mg/kg administered as single dose via gastric gavage measured after 168 hrs by autoradiographic analysis; assay type: ADME, organism-based; design: dose 20 mg/kg, dosed compound name [14C]Sunitinib; details: in vivo, po; summary of the method: as §1
Cynomolgus monkey [16] = test: Total drug recovery in female cynomolgus monkey at 6 mg/kg, po administered as single dose during 0 to 336 hrs by liquid scintillation counting; assay type: ADME, organism-based, Macaca fascicularis; design: dose 6 mg/kg, dosed compound name [14C]Sunitinib, route oral; details: in vivo
Adrenal [17] = test: Drug concentration in male Lister Hooded pigmented rat adrenal assessed as radioactivity per gram of tissue at 20 mg/kg administered as single dose via gastric gavage measured after 24 hrs by autoradiographic analysis; assay type: ADME, organism-based; design: dose 20 mg/kg, dosed compound name [14C]Sunitinib; details: in vivo, po
[18] = Drug concentration in male albino rat pituitary gland assessed as radioactivity per gram of tissue at 20 mg/kg administered as single dose via gastric gavage measured after 6 hrs by autoradiographic analysis; assay type: ADME, organism-based; design: dose 20 mg/kg, dosed compound name [14C]Sunitinib; details: in vivo, po
[19] = Drug concentration in female albino rat bladder assessed as radioactivity per gram of tissue at 20 mg/kg administered as single dose via gastric gavage measured after 24 hrs by autoradiographic analysis; assay type: ADME, organism-based, Urinary bladder; design: dose 20 mg/kg, dosed compound name [14C]Sunitinib; details: in vivo, po; summary of the method: as §1
Kidney [20] = test: Drug concentration in male albino rat kidney assessed as radioactivity per gram of tissue at 20 mg/kg administered as single dose via gastric gavage measured after 72 hrs by autoradiographic analysis; assay type: ADME, organism-based; design: dose 20 mg/kg, dosed compound name [14C]Sunitinib; details: in vivo, po
Brain [21] = test: Drug concentration in female albino rat brain assessed as radioactivity per gram of tissue at 20 mg/kg administered as single dose via gastric gavage measured after 24 hrs by autoradiographic analysis; assay type: ADME, organism-based; design: dose 20 mg/kg, dosed compound name [14C]Sunitinib; details: in vivo, po; summary of the method: as §1
[22] = Drug recovery in feces of female Sprague-Dawley rat at 5 mg/kg, iv administered as single dose during 0 to 72 hrs by liquid scintillation counting; assay type: ADME, organism-based; design: dose 5 mg/kg, dosed compound name [14C]Sunitinib, route intravenous; details: in vivo

Radiolabel recovery [1]: 3.73 ugequiv
Radiolabel recovery (Kidney [2]): 16.11 ugequiv
Radiolabel recovery [3]: 0.43 ugequiv
Radiolabel recovery [4]: 0.74 ugequiv
Radiolabel recovery (Liver): 15.16 ugequiv
beta t1/2 (Homo sapiens): 28.2 h
Radiolabel recovery (Spleen): 16.24 ugequiv
Radiolabel recovery (Stomach): 9.3 ugequiv
Radiolabel recovery (Cynomolgus monkey [5]): 0.6%
Radiolabel recovery (Lung): 1.64 ugequiv
Radiolabel recovery [6]: 0.3 ugequiv
Radiolabel recovery (Zone of skin [7]): 3.45 ugequiv
Radiolabel recovery (Brain [8]): 0.52 ugequiv
Radiolabel recovery [9]: 3.52 ugequiv
Radiolabel recovery [10]: 8.47 ugequiv
Radiolabel recovery [11]: 0.16 ugequiv
Radiolabel recovery (Pancreas [12]): 1.68 ugequiv
t1/2 lambda z (Rattus norvegicus): 9 h
Radiolabel recovery (Pancreas [13]): 1.23 ugequiv
Radiolabel recovery (Zone of skin [14]): 0.27 ugequiv
Radiolabel recovery (Adrenal [15]): 0.33 ugequiv
Radiolabel recovery (Cynomolgus monkey [16]): 90.7%
Radiolabel recovery (Adrenal [17]): 4.3 ugequiv
Radiolabel recovery [18]: 22.94 ugequiv
Radiolabel recovery [19]: 0.54 ugequiv
Radiolabel recovery (Kidney [20]): 0.16 ugequiv
Radiolabel recovery (Brain [21]): 0.07 ugequiv
Radiolabel recovery [22]: 77.2%
SMILES: CCN(CC)CCNC(=O)c1c(C)[nH]c(/[14CH]=C2\C(=O)Nc3ccc(F)cc32)c1C.O=C(O)C[C@H](O)C(=O)O
